This is an account of results in ChEMBL document CHEMBL1795281, “Prenylated Polyhydroxy-p-terphenyls from Aspergillus taichungensis ZHN-7-07” (J Nat Prod, 2011).

Assay type in all cases: functional, cell-based
The subject of assay [1] is HL-60. Put plainly: Cytotoxicity against human HL60 cells by MTT assay. The gist of the method: (§1)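 MTT read-out on HL-60 and P-388 cell lines, with adriamycin as the positive control. IC50 values are means of three independent experiments.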
On the technique in general: Tetrazolium dyes change colour on reduction, which living cells bring about.

Assay [2] concerns P388. Put plainly: Cytotoxicity against mouse P388 cells by MTT assay. In short, it runs like this: as §1
The test system of assay [3] is A549. Put plainly: Cytotoxicity against human A549 cells by SRB assay. The gist of the method: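 SRB staining assay on A-549 cells, run alongside an adriamycin positive control. IC50 values are means of three independent experiments.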

Molecules are shown by their SMILES.

For orientation: IC50 means the point on the concentration scale where inhibition reaches its midpoint. A high value points to a need for much substance. Take `COc1cc(-c2ccccc2)c(OC)c(O)c1-c1ccc(O)c(O)c1`: the values for the IC50 in assay [1], in assay [2] and in assay [3] were 9.89 µM, 2.7 µM and 40.7 µM, respectively.
`COc1cc(-c2ccc(O)cc2)c(OC)c(O)c1-c1ccc(O)c(O)c1`: the IC50 in assay [1] was 9.86 µM; in assay [2] it was 28.1 µM; in assay [3], 34.7 µM.
The matching figures for `COc1cc(-c2ccc(O)c(O)c2)c(OC)c(O)c1-c1ccc(O)c(O)c1`: 11 µM, 9.13 µM and 14.3 µM.
As for `COc1c(-c2ccc(O)cc2)cc(OC)c2c1oc1cc(O)c(O)cc12` [CANDIDUSIN A], the IC50 in assay [1] came out at 77.6 µM; in assay [2], 46.8 µM; in assay [3] it was 19.3 µM.
The matching figures for `COc1ccc(-c2cc(OC)c3c(oc4cc(O)c(O)cc43)c2OC)cc1` [CANDIDUSIN C]: 16.5 µM, 96.9 µM and 83.6 µM.
The matching figures for `COc1c(-c2ccc(O)c(CC=C(C)C)c2)cc(OC)c2c1oc1cc(O)c(O)cc12` [PRENYLCANDIDUSIN A]: 11.8 µM, 16.5 µM and 53.2 µM.
The matching figures for `COc1cc2oc3c(OC)c(-c4ccc(O)c(CC=C(C)C)c4)cc(OC)c3c2cc1OC` [PRENYLCANDIDUSIN B]: 76.7 µM, 1.57 µM and 8.61 µM.
Take `COc1cc2oc3c(OC)c(-c4ccc(O)c(CC=C(C)C)c4)cc(OC)c3c2cc1O` [PRENYLCANDIDUSIN C]: the IC50 in assay [1] was 10.1 µM; in assay [2], 75.7 µM; in assay [3], 12.3 µM.
The matching figures for `COc1cc(-c2ccc(O)c(CC=C(C)C)c2)c(OC)c(O)c1-c1ccc(O)c(O)c1` [PRENYLTERPHENYLLIN A]: 1.53 µM, 10.9 µM and 8.32 µM.
The matching figures for `COc1cc(-c2ccc(O)c(CC=C(C)C)c2)c(OC)c(O)c1-c1ccc(O)cc1` [PRENYLTERPHENYLLIN B]: 38.6 µM, 12.6 µM and > 100 µM.
The matching figures for `COc1cc(-c2ccc(O)cc2)c(OC)c(O)c1-c1cc(O)c(O)c(CC=C(C)C)c1` [PRENYLTERPHENYLLIN C]: 28.2 µM, 86.2 µM and > 100 µM.
As to `COc1cc(-c2ccc(O)cc2)c(OC)c(O)c1-c1ccc(O)c(CC=C(C)C)c1` [PRENYLTERPHENYLLIN], the results for the IC50 in assay [1], in assay [2] and in assay [3] were 2.75 µM, 1.99 µM and 3.62 µM, respectively.
The matching figures for `COc1cc(-c2ccc(O)cc2)c(OC)c(O)c1-c1ccc(O)cc1` [TERPHENYLLIN]: 11 µM, 17.8 µM and 12.2 µM.
